Measured values taken from ChEMBL document CHEMBL1134681, “Pseudoproline-containing analogues of morphiceptin and endomorphin-2: evidence for a cis Tyr-Pro amide bond in the bioactive conformation” (J Med Chem, 2001).

Columns and labels:
[1] = target: Delta-type opioid receptor (Rattus norvegicus, UniProt P33533); test: Binding affinity towards delta receptor in rat brain using [3H]DSLET; format: tissue-based
Mus musculus [2] = species: Mus musculus; test: In vitro inhibition of electrically evoked contractions of MVD (Mouse vas deferens); format: functional
Cavia porcellus [3] = species: Cavia porcellus; test: In vitro inhibition of electrically evoked contractions of GPI (Guinea pig ileum); format: functional
Mu-type opioid receptor [4] = target: T1, Mu-type opioid receptor (Rattus norvegicus, UniProt P33535); test: (§1) Binding affinity towards mu receptor in rat brain using [3H]DAMGO; format: tissue-based
T1 sequence (P33535 whole entry): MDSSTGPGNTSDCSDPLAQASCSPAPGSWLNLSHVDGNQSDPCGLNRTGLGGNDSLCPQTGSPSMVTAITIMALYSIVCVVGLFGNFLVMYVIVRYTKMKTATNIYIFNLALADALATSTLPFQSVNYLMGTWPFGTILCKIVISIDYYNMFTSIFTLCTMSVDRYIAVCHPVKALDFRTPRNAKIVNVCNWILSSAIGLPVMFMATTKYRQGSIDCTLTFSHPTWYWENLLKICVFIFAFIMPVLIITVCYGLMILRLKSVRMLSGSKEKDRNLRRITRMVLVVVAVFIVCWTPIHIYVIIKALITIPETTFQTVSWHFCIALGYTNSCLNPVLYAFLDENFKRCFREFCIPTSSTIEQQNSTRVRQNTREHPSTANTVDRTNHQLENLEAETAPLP

Mus musculus [5] = species: Mus musculus; test: In vitro inhibition of electrically evoked contractions of MVD (Mouse vas deferens) relative to [Leu5]-enkephalin; format: functional
[6] = Ratio of inhibition of electrically evoked contractions of mouse vas deferens and inhibition of electrically evoked contractions of guinea pig ileum; IC50 ratio; format: functional
Outline: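 Ratio of normalized IC50 values from electrically stimulated mouse vas deferens versus guinea pig ileum.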

Cavia porcellus [7] = species: Cavia porcellus; test: In vitro inhibition of electrically evoked contractions of GPI (Guinea pig ileum) relative to [Leu5]-enkephalin; format: functional
Mu-type opioid receptor [8] = target: T1, Mu-type opioid receptor; test: as §1; format: tissue-based; remark: listed apart in the source
Outline: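 Rat brain membranes; competitive displacement of [³H]DAMGO (0.72 nM; Kd 1.3 nM), incubated 2 h at 0 °C. IC50 taken from log dose–displacement curves, converted to Ki by Cheng–Prusoff.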

Cavia porcellus [9] = species: Cavia porcellus; test: in vitro inhibition of electrically evoked contractions of GPI (Guinea pig ileum); format: functional
Mus musculus [10] = species: Mus musculus; test: in vitro inhibition of electrically evoked contractions of MVD (Mouse vas deferens); format: functional
Mus musculus [11] = species: Mus musculus; test: in vitro inhibition of electrically evoked contractions of MVD (Mouse vas deferens) relative to [Leu5]-enkephalin; format: functional
Outline: (§2)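 Electrically stimulated isolated tissue (guinea pig ileum or mouse vas deferens), with inhibition of evoked contractions as read-out. […] IC50 values were taken from these curves and normalized to that standard by a published procedure.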

Cavia porcellus [12] = species: Cavia porcellus; test: in vitro inhibition of electrically evoked contractions of GPI (Guinea pig ileum) relative to [Leu5]-enkephalin; format: functional; outline: as §2

Chain of Delta-type opioid receptor (P33533 whole entry): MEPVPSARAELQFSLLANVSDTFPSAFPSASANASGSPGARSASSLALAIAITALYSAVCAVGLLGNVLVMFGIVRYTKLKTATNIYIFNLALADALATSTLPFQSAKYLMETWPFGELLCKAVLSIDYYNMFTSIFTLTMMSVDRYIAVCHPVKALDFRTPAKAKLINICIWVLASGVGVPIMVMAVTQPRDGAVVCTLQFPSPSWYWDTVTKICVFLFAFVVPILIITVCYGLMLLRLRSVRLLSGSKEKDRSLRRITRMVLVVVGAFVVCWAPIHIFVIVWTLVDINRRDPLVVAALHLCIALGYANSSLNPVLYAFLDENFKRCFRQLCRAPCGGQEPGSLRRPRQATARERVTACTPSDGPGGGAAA

Structure (SMILES) | Ki [1] [nM] | IC50 (Mus musculus [2]) [nM] | IC50 (Cavia porcellus [3]) [nM] | Ki (Mu-type opioid receptor [4]) [nM] | Relative potency (Mus musculus [5]) | Relative potency (Cavia porcellus [7]) | further results
NC(=O)[C@@H]1CCCN1C(=O)[C@@H](Cc1ccccc1)NC(=O)[C@@H]1CSCN1C(=O)[C@@H](N)Cc1ccc(O)cc1 [listing 1 of 2 here] | 2450 | 190 | 74.5 | 8.57 |  |  | 
NC(=O)[C@@H]1CCCN1C(=O)[C@@H](Cc1ccccc1)NC(=O)[C@@H]1CSCN1C(=O)[C@@H](N)Cc1ccc(O)cc1 [listing 2 of 2 here] |  |  |  |  | 0.06 | 3.3 | Ratio [6]: 5.45
CC1(C)SC[C@@H](C(=O)N[C@H](Cc2ccccc2)C(=O)N2CCC[C@H]2C(N)=O)N1C(=O)[C@@H](N)Cc1ccc(O)cc1 [listing 1 of 2 here] | > 10000 | 1420 | 246 | 37.7 |  |  | 
CC1(C)SC[C@@H](C(=O)N[C@H](Cc2ccccc2)C(=O)N2CCC[C@H]2C(N)=O)N1C(=O)[C@@H](N)Cc1ccc(O)cc1 [listing 2 of 2 here] |  |  |  |  | 0.00803 | 1 | 
NC(=O)[C@@H]1CCCN1C(=O)[C@@H](Cc1ccccc1)NC(=O)[C@@H]1COCN1C(=O)[C@@H](N)Cc1ccc(O)cc1 [listing 1 of 2 here] | > 10000 | 1020 | 470 | 58.9 |  |  | 
NC(=O)[C@@H]1CCCN1C(=O)[C@@H](Cc1ccccc1)NC(=O)[C@@H]1COCN1C(=O)[C@@H](N)Cc1ccc(O)cc1 [listing 2 of 2 here] |  |  |  |  | 0.0112 | 0.523 | 
CC1(C)OC[C@@H](C(=O)N[C@H](Cc2ccccc2)C(=O)N2CCC[C@H]2C(N)=O)N1C(=O)[C@@H](N)Cc1ccc(O)cc1 [listing 1 of 2 here] | > 10000 | 851 | 860 | 96.5 |  |  | 
CC1(C)OC[C@@H](C(=O)N[C@H](Cc2ccccc2)C(=O)N2CCC[C@H]2C(N)=O)N1C(=O)[C@@H](N)Cc1ccc(O)cc1 [listing 2 of 2 here] |  |  |  |  | 0.0134 | 0.286 | Ratio [6]: 2.17
NC(=O)[C@H](Cc1ccccc1)NC(=O)[C@H](Cc1ccccc1)NC(=O)[C@@H]1CSCN1C(=O)[C@@H](N)Cc1ccc(O)cc1 [listing 1 of 2 here] | 1980 | 138 | 22.2 | 6.41 |  |  | 
NC(=O)[C@H](Cc1ccccc1)NC(=O)[C@H](Cc1ccccc1)NC(=O)[C@@H]1CSCN1C(=O)[C@@H](N)Cc1ccc(O)cc1 [listing 2 of 2 here] |  |  |  |  | 0.0826 | 11.1 | Ratio [6]: 6.22
CC1(C)SC[C@@H](C(=O)N[C@@H](Cc2ccccc2)C(=O)N[C@@H](Cc2ccccc2)C(N)=O)N1C(=O)[C@@H](N)Cc1ccc(O)cc1 [listing 1 of 2 here] | > 10000 |  | 502 |  |  |  | Ki (Mu-type opioid receptor [8]): 50.4 nM
CC1(C)SC[C@@H](C(=O)N[C@@H](Cc2ccccc2)C(=O)N[C@@H](Cc2ccccc2)C(N)=O)N1C(=O)[C@@H](N)Cc1ccc(O)cc1 [listing 2 of 2 here] |  |  |  |  |  | 0.49 | Inhibition (Mus musculus [5]): 26%
CC1(C)OC[C@@H](C(=O)N[C@@H](Cc2ccccc2)C(=O)N[C@@H](Cc2ccccc2)C(N)=O)N1C(=O)[C@@H](N)Cc1ccc(O)cc1 [listing 1 of 2 here] | > 10000 | 606 | 305 | 46.9 |  |  | 
CC1(C)OC[C@@H](C(=O)N[C@@H](Cc2ccccc2)C(=O)N[C@@H](Cc2ccccc2)C(N)=O)N1C(=O)[C@@H](N)Cc1ccc(O)cc1 [listing 2 of 2 here] |  |  |  |  | 0.0188 | 0.807 | Ratio [6]: 1.99
NC(=O)[C@H](Cc1ccccc1)NC(=O)[C@H](Cc1ccccc1)NC(=O)[C@@H]1COCN1C(=O)[C@@H](N)Cc1ccc(O)cc1 [listing 1 of 2 here] | > 4000 | 151 | 41.7 | 7.86 |  |  | 
NC(=O)[C@H](Cc1ccccc1)NC(=O)[C@H](Cc1ccccc1)NC(=O)[C@@H]1COCN1C(=O)[C@@H](N)Cc1ccc(O)cc1 [listing 2 of 2 here] |  |  |  |  | 0.0755 | 5.9 | Ratio [6]: 3.62
NC(=O)[C@@H]1CCCN1C(=O)C(Cc1ccccc1)NC(=O)[C@H]1CCCN1C(=O)[C@@H](N)Cc1ccc(O)cc1 (stereo in doubt) [listing 1 of 2 here] | > 10000 |  |  |  |  |  | IC50 (Cavia porcellus [9]): 109 nM; IC50 (Mus musculus [10]): 594 nM
NC(=O)[C@@H]1CCCN1C(=O)C(Cc1ccccc1)NC(=O)[C@H]1CCCN1C(=O)[C@@H](N)Cc1ccc(O)cc1 (stereo in doubt) [listing 2 of 2 here] |  |  |  |  |  |  | Relative potency (Mus musculus [11]): 0.0192; Relative potency (Cavia porcellus [12]): 2.26
NC(=O)[C@H](Cc1ccccc1)NC(=O)[C@H](Cc1ccccc1)NC(=O)[C@@H]1CCCN1C(=O)[C@@H](N)Cc1ccc(O)cc1 [ENDOMORPHIN 2] |  |  |  |  |  |  | IC50 (Cavia porcellus [9]): 7.71 nM; IC50 (Mus musculus [10]): 15.3 nM
CC(C)C[C@H](NC(=O)[C@H](Cc1ccccc1)NC(=O)CNC(=O)CNC(=O)[C@@H](N)Cc1ccc(O)cc1)C(N)=O [[LEU5]ENKEPHALIN] |  |  |  |  |  |  | IC50 (Cavia porcellus [9]): 246 nM; IC50 (Mus musculus [10]): 11.4 nM
